Where a chain is given by its changes, count along the chain named. Calls of active or inactive are those of the source. No cut-off for these calls is given here.

The nature of data set [1]: Drug metabolism in human LNCAP cells assessed as metabolite formation at 10 uM measured upto 120 hrs by UPHLC analysis. It counts as ADME, cell-based. A digest of the protocol:
(§1)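 They were then given 10 μM compound or 0.1% DMSO vehicle. Media and trypsinised cell pellets were collected at 1, 6, 24, 48, 72 and 120 h, frozen at -80 °C, and analysed by UHPLC–Orbitrap MS using full MS/dd-MS² and full MS/AIF.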

The nature of data set [2]: Drug uptake in human LNCAP cells at 10 uM measured upto 120 hrs by UPHLC analysis. In kind it is ADME, cell-based. Particulars: TDE = time-dependent effect. A digest of the protocol: as §1
Data set [3] has as its system T1, Lysine-specific demethylase 4A (Homo sapiens), O75164 [H188A,E190A].
T1 sequence (whole entry): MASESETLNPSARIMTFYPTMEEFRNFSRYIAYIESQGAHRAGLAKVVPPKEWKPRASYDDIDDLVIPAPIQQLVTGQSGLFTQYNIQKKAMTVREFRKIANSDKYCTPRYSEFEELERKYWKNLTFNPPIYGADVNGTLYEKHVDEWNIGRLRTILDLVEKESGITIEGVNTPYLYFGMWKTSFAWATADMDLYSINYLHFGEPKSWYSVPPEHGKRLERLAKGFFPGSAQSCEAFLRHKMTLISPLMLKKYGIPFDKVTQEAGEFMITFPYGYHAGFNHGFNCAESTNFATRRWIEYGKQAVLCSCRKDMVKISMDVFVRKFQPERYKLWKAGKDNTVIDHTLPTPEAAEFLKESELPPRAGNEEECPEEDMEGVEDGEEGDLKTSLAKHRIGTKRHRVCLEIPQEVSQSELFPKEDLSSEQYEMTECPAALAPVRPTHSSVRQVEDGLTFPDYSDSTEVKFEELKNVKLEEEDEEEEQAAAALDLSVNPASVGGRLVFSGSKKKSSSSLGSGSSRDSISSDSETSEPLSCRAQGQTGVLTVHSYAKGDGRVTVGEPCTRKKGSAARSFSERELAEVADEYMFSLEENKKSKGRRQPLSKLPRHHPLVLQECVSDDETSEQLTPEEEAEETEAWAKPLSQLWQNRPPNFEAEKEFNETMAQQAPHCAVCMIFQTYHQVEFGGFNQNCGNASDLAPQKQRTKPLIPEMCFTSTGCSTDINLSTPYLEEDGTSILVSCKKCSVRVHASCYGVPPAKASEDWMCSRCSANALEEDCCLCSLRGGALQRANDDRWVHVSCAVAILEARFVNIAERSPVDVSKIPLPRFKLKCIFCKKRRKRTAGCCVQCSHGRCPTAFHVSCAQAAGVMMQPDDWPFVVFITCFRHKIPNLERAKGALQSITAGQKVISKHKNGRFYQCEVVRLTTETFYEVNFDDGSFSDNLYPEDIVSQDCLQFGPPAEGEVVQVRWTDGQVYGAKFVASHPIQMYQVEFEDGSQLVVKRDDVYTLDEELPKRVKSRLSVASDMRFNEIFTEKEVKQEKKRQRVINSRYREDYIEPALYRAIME
Nature of the data set: Inhibition of FLAG tagged full length catalytically inactive human KDM4A H188A/E190A mutant transfected in HeLa cells assessed as change in H3K9Me3 level measured after 24 hrs by cell analyser based immunofluorescence assay. The method in brief:
(§2)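 HeLa cells grown in DMEM with 10% FBS, 37°C, 5% CO₂, seeded 6000 cells/well overnight. Compounds serially diluted 1:3 to 1:5 in medium with 20% FBS, DMSO held constant, then added for 24 h. Histone mark read by immunofluorescence imaging, 10 fields per well at 20X.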

Data set [4] relates to Lysine-specific demethylase 5B (Homo sapiens), Q9UGL1 [H499A,E501A]. As to the kind of experiment: Inhibition of full length human catalytically inactive KDM5B H499A/E501A mutant transfected in HeLa cells assessed as change in H3K4Me3 level measured after 24 hrs by cell analyser based immunofluorescence assay. The method in brief:
as §2

For data set [5], the target named is Lysine-specific demethylase 5B (Homo sapiens) (UniProt Q9UGL1). Nature of the data set: Inhibition of full length human wild type KDM5B transfected in HeLa cells assessed as increase in H3K4Me3 level measured after 24 hrs by cell analyser based immunofluorescence assay.
Data set [6] deals with T2, Lysine-specific demethylase 4A (Homo sapiens) (UniProt O75164).
T2 sequence (whole entry): T1 sequence (whole entry) with A188H, A190E
Nature of the data set: Inhibition of FLAG tagged full length wild type human KDM4A transfected in HeLa cells assessed as increase in H3K9Me3 level measured after 24 hrs by cell analyser based immunofluorescence assay.

Lysine-specific demethylase 5B (Homo sapiens), Q9UGL1 [H499A,E501A], sequence (Q9UGL1 whole entry H499A/E501A): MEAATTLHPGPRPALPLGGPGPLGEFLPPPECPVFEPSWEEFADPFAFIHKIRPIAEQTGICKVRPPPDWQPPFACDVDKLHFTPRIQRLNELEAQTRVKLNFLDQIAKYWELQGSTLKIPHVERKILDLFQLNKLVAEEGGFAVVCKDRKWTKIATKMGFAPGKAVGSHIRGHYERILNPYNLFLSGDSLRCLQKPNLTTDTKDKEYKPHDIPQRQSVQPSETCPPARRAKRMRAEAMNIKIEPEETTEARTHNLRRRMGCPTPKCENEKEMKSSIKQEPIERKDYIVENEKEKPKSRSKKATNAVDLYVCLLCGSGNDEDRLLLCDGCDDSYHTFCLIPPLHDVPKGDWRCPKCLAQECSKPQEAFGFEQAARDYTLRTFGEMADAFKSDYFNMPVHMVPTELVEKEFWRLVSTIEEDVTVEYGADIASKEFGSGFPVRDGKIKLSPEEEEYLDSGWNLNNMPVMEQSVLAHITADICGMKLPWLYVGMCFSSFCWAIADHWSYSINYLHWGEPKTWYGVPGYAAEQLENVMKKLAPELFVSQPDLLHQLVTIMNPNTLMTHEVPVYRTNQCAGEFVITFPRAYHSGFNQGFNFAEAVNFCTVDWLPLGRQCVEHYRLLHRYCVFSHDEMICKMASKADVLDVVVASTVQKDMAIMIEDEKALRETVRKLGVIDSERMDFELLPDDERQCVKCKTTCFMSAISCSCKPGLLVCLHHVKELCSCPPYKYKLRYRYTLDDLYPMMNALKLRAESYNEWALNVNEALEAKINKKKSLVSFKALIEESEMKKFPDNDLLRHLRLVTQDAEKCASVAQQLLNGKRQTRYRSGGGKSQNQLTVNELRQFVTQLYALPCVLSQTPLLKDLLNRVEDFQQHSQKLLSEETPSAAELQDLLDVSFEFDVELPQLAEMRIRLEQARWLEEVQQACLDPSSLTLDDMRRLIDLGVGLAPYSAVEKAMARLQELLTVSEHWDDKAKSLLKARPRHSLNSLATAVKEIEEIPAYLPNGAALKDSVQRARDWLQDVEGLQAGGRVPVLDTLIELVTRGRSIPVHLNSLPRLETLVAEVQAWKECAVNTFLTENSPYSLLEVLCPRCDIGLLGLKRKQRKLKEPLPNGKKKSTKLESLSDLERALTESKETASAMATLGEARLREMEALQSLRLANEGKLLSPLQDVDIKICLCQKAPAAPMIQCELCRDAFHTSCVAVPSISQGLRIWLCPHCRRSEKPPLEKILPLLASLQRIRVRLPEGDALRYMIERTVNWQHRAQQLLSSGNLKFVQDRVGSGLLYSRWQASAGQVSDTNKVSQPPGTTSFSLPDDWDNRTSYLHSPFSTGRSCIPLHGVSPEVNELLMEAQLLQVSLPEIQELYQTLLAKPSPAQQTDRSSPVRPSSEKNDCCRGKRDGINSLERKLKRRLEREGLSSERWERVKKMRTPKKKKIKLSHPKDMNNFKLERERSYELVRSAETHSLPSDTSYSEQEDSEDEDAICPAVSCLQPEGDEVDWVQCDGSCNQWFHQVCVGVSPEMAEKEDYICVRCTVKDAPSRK
Lysine-specific demethylase 5B (Homo sapiens), sequence (Q9UGL1 whole entry): as the sequence (Q9UGL1 whole entry H499A/E501A) above, with A499H, A501E counted along it

As to `O=c1[nH]cnc2c(-n3cc(CCN4CCC5(CCc6ccccc65)CC4)cn3)nccc12`, the Drug metabolism result in data set [1] is “Metabolite_Notdetected”. The Drug uptake result in data set [2] is on record as “Tde”. Moreover, the inhibition entry in data set [3] and in data set [4] was “inactive” in each case.
On to `O=c1[nH]cnc2c(-n3cc(CCN4CCC5(CCc6ccccc65)CC4)cn3)cccc12`, for which the Drug metabolism entry in data set [1] is “Metabolite_Notdetected”. Besides, the inhibition entry in data set [5], in data set [3], in data set [6] and in data set [4] was “inactive” in each case. The Drug uptake entry in data set [2] is “Tde”.

These data come from ChEMBL document CHEMBL4350996, “C8-substituted pyrido[3,4-d]pyrimidin-4(3H)-ones: Studies towards the identification of potent, cell penetrant Jumonji C domain containing histone lysine demethylase 4 subfamily (KDM4) inhibitors, compound profiling in cell-based target engagement assays” (Eur J Med Chem, 2019).
